Experimental data: ChEMBL document CHEMBL1124927, “Synthesis and structure-activity relationships of new 7-[3-(fluoromethyl)piperazinyl]- and -(fluorohomopiperazinyl)quinolone antibacterials” (1990)
Converted amounts (≈) assume the structure as drawn.

Legend:
Escherichia coli [1] = assay: In vitro minimal inhibitory concentration against Escherichia coli #311 (Ec(B)); type: functional
How it was run: (§1)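 Agar dilution: two-fold serial drug dilutions in Mueller–Hinton agar; plates inoculated with 1–5 × 10⁴ CFU via Steers multiple inocula replicator; incubated 18 h at 35 °C. MIC = lowest concentration preventing macroscopic growth.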

Enterococcus faecalis [2] = assay: In vitro minimal inhibitory concentration against Streptococcus faecalis UCI-85 (Sf(U)); type: functional; how it was run: as §1
Morganella morganii = assay: In vitro minimal inhibitory concentration against Morganella morganii CMC-84-39 (Mn); type: functional; how it was run: as §1
Escherichia coli [3] = assay: In vitro minimal inhibitory concentration against Escherichia coli ATCC 25922 (Ec(A)); type: functional; how it was run: as §1
Staphylococcus aureus [4] = assay: In vitro minimal inhibitory concentration against Staphylococcus aureus Smith (MP) (Sa(A)); type: functional; how it was run: as §1
Enterobacter cloacae [5] = assay: (§2) In vitro minimal inhibitory concentration against Enterobacter cloacae VGH-84-39 (Et(c)); type: functional
Enterococcus faecalis [6] = assay: In vitro minimal inhibitory concentration Streptococcus faecalis VGH-84 (Sf(V)); type: functional; how it was run: as §1
Pseudomonas aeruginosa = assay: In vitro minimal inhibitory concentration against Pseudomonas aeruginosa 12-4-4 (Pa); type: functional; how it was run: as §1
Staphylococcus aureus [7] = assay: In vitro minimal inhibitory concentration against Staphylococcus aureus ATCC 29213 (Sa(B)); type: functional; how it was run: as §1
[8] = Ratio of ED50 value of (po/sc) was determined for Escherichia coli #311; type: functional
How it was run: (§3)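 Oral and subcutaneous ED50 values from ip-infected CD-1 female mice (treated 0.5 h post-infection, 2-fold doses in 0.2% aqueous agar, five mice/dose, 7-day survival, three pooled tests, probit analysis); ratio taken as po ED50 divided by sc ED50, as an index of absorption.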

Escherichia coli [9] = assay: Median effective dose against female mice infected with Escherichia coli #311 after oral administration; type: functional
How it was run: (§4)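 CD-1 female mice (20 ± 2 g) infected ip with 0.5 mL standardized bacterial suspension (E. coli #311 in trypticase–soy broth; S. aureus Smith in 5% hog gastric mucin). Dosed 0.5 h post-infection, oral or subcutaneous, 2-fold dose increments in 0.5 mL 0.2% aqueous agar; five mice per dose. 7-day survival pooled from three tests; ED50 by probit analysis, 95% confidence limits.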

Staphylococcus aureus [10] = assay: Median effective dose against female mice infected with Staphylococcus aureus Smith after oral administration; type: functional; how it was run: as §4
[11] = Ratio of ED50 value of (po/sc) was determined for Staphylococcus aureus Smith; type: functional; how it was run: as §3
Staphylococcus aureus [12] = assay: Median effective dose against female mice infected with Staphylococcus aureus Smith after subcutaneous administration; type: functional; conditions: sc; how it was run: as §4
Escherichia coli [13] = assay: Median effective dose against female mice infected with Escherichia coli #311 after subcutaneous administration; type: functional; conditions: sc; how it was run: as §4
Enterobacter cloacae [14] = assay: as §2; type: functional; how it was run: as §1; remark: listed apart in the source
Escherichia coli [15] = assay: animal or person; conditions: in Mus musculus, po
Escherichia coli [16] = assay: animal or person; conditions: in Mus musculus, sc

Structure (SMILES)	MIC (Escherichia coli [1])	MIC (Enterococcus faecalis [2])	MIC (Morganella morganii)	MIC (Escherichia coli [3])	MIC (Staphylococcus aureus [4])	MIC (Enterobacter cloacae [5])	MIC (Enterococcus faecalis [6])	MIC (Pseudomonas aeruginosa)	MIC (Staphylococcus aureus [7])	Ratio [8]	ED50 (Escherichia coli [9]; Escherichia coli, po)	ED50 (Staphylococcus aureus [10])	Ratio [11]	ED50 (Staphylococcus aureus [12])	ED50 (Escherichia coli [13])	MIC (Enterobacter cloacae [14])	ED50 (Escherichia coli [9])	ED50 (Escherichia coli [15])	ED50 (Escherichia coli [16])
O=C(O)c1cn(C2CC2)c2cc(N3CCNCC(O)C3)c(F)cc2c1=O (stereo not given)	0.5 µg/mL (≈ 1.38 µM)	16 µg/mL (≈ 44.3 µM)	0.12 µg/mL (≈ 0.332 µM)	0.25 µg/mL (≈ 0.692 µM)	4 µg/mL (≈ 11.1 µM)	0.25 µg/mL (≈ 0.692 µM)	16 µg/mL (≈ 44.3 µM)	2 µg/mL (≈ 5.53 µM)	16 µg/mL (≈ 44.3 µM)	–	–	–	–	–	–	–	–	–	–
O=C(O)c1cn(C2CC2)c2cc(N3CCNCC(F)C3)c(F)cc2c1=O (stereo not given)	0.03 µg/mL (≈ 0.0826 µM)	4 µg/mL (≈ 11 µM)	0.06 µg/mL (≈ 0.165 µM)	0.03 µg/mL (≈ 0.0826 µM)	0.25 µg/mL (≈ 0.688 µM)	0.06 µg/mL (≈ 0.165 µM)	4 µg/mL (≈ 11 µM)	2 µg/mL (≈ 5.5 µM)	1 µg/mL (≈ 2.75 µM)	–	–	–	–	–	–	–	–	–	–
CC1CN(c2cc3c(cc2F)c(=O)c(C(=O)O)cn3C2CC2)CCN1 (stereo not given)	≤ 0.015 µg/mL	2 µg/mL (≈ 5.79 µM)	0.03 µg/mL (≈ 0.0869 µM)	≤ 0.015 µg/mL	0.12 µg/mL (≈ 0.347 µM)	0.015 µg/mL (≈ 0.0434 µM)	1 µg/mL (≈ 2.9 µM)	0.25 µg/mL (≈ 0.724 µM)	0.5 µg/mL (≈ 1.45 µM)	4.7	0.42 mg/kg	2.4 mg/kg	3.9	0.61 mg/kg	0.09 mg/kg	–	–	–	–
O=C(O)c1cn(-c2ccc(F)cc2)c2cc(N3CCNC(CF)C3)c(F)cc2c1=O (stereo not given)	0.25 µg/mL (≈ 0.599 µM)	4 µg/mL (≈ 9.58 µM)	1 µg/mL (≈ 2.4 µM)	0.25 µg/mL (≈ 0.599 µM)	0.25 µg/mL (≈ 0.599 µM)	–	4 µg/mL (≈ 9.58 µM)	8 µg/mL (≈ 19.2 µM)	0.5 µg/mL (≈ 1.2 µM)	–	–	–	–	–	–	0.25 µg/mL (≈ 0.599 µM)	–	–	–
CCn1cc(C(=O)O)c(=O)c2cc(F)c(N3CCNC(CF)C3)cc21 (stereo not given)	≤ 0.12 µg/mL	4 µg/mL (≈ 11.4 µM)	0.12 µg/mL (≈ 0.342 µM)	0.12 µg/mL (≈ 0.342 µM)	≤ 0.12 µg/mL	0.12 µg/mL (≈ 0.342 µM)	2 µg/mL (≈ 5.69 µM)	32 µg/mL (≈ 91.1 µM)	0.25 µg/mL (≈ 0.712 µM)	1	–	6 mg/kg	2.3	2.6 mg/kg	3 mg/kg	–	2.8 mg/kg	–	–
O=C(O)c1cn(C2CC2)c2cc(N3CCCNCC3)c(F)cc2c1=O	0.03 µg/mL (≈ 0.0869 µM)	2 µg/mL (≈ 5.79 µM)	0.03 µg/mL (≈ 0.0869 µM)	0.03 µg/mL (≈ 0.0869 µM)	0.25 µg/mL (≈ 0.724 µM)	0.03 µg/mL (≈ 0.0869 µM)	1 µg/mL (≈ 2.9 µM)	1 µg/mL (≈ 2.9 µM)	2 µg/mL (≈ 5.79 µM)	–	–	–	–	–	–	–	–	–	–
CCn1cc(C(=O)O)c(=O)c2cc(F)c(N3CCNC(CO)C3)cc21.Cl (stereo not given)	1 µg/mL	16 µg/mL	0.5 µg/mL	2 µg/mL	8 µg/mL	1 µg/mL	16 µg/mL	64 µg/mL	32 µg/mL	–	–	–	–	–	–	–	–	–	–
O=C(O)c1cn(C2CC2)c2cc(N3CCNC(CF)C3)c(F)cc2c1=O (stereo not given)	0.03 µg/mL (≈ 0.0826 µM)	2 µg/mL (≈ 5.5 µM)	0.12 µg/mL (≈ 0.33 µM)	0.06 µg/mL (≈ 0.165 µM)	0.12 µg/mL (≈ 0.33 µM)	0.12 µg/mL (≈ 0.33 µM)	1 µg/mL (≈ 2.75 µM)	2 µg/mL (≈ 5.5 µM)	0.25 µg/mL (≈ 0.688 µM)	2	1.2 mg/kg	2.8 mg/kg	3	0.94 mg/kg	0.6 mg/kg	–	–	–	–
O=C(O)c1cn(C2CC2)c2cc(N3CCNCC3)c(F)cc2c1=O [CIPROFLOXACIN]	≤ 0.015 µg/mL	1 µg/mL (≈ 3.02 µM)	0.015 µg/mL (≈ 0.0453 µM)	≤ 0.015 µg/mL	0.25 µg/mL (≈ 0.754 µM)	–	1 µg/mL (≈ 3.02 µM)	–	1 µg/mL (≈ 3.02 µM)	–	–	3.8 mg/kg	–	0.69 mg/kg	–	–	–	0.49 mg/kg	0.07 mg/kg
CCn1cc(C(=O)O)c(=O)c2cc(F)c(N3CCNC(C(F)F)C3)c(F)c21 (stereo not given)	0.5 µg/mL (≈ 1.29 µM)	4 µg/mL (≈ 10.3 µM)	1 µg/mL (≈ 2.58 µM)	0.5 µg/mL (≈ 1.29 µM)	0.12 µg/mL (≈ 0.31 µM)	1 µg/mL (≈ 2.58 µM)	4 µg/mL (≈ 10.3 µM)	32 µg/mL (≈ 82.6 µM)	0.25 µg/mL (≈ 0.645 µM)	–	–	–	–	–	–	–	–	–	–
